The text below walks through data of ChEMBL document CHEMBL4765256, “Structural features and functional activities of benzimidazoles as NOD2 antagonists” (Eur J Med Chem, 2020).

The test system of data set [1] is THP-1. The data set is described as follows: Antagonist activity at NOD1/TLR4 in human THP-1 cells assessed as reduction in C12-iE-DAP/LPS-induced TNF-alpha secretion at 20 uM preincubated for 1 hr followed by C12-iE-DAP/LPS stimulation and measured after 20 hrs by ELISA. It counts as cell-based. Particulars: time 21.0 hrs. In outline:
(§1)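 Synergy setting in THP-1 cells: 1 h pre-treatment with 20 µM compound, then 10 µM MDP or C12-iE-DAP plus 1 ng/mL E. coli O127:B8 LPS for 20 h. Supernatant TNF-α by sandwich ELISA, detection limit 4 pg/mL. DMSO vehicle ≤0.2%. Duplicates from three independent experiments, mean ± SD, Dunnett test against agonist+LPS-treated cells.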

Data set [2] concerns THP-1. Description: Antagonist activity at NOD in human THP-1 cells assessed as increase in TNF-alpha secretion at 20 uM. It counts as cell-based. In outline: (§2)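 THP-1 cells at 10^6 cells/mL in RPMI 1640 with 10% heat-inactivated FCS, passages 3–12, exposed to 20 µM compound alone (no NOD agonist). IL-8 and TNF-α in cell-free supernatants measured by sandwich ELISA, reported in pg/mL. Detection limits were 15.6 pg/mL for IL-8 and 4 pg/mL for TNF-α. DMSO vehicle control, not above 0.2% final.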

For data set [3], the target named is T1, Nucleotide-binding oligomerization domain-containing protein 2 (Homo sapiens, UniProt Q9HC29). The data set is described as follows: Antagonist activity at NOD2 in human PBMC assessed as reduction in MDP-induced IL-6 secretion at 20 uM preincubated for 1 hr followed by MDP stimulation and measured after 18 hrs by flow cytometric analysis. In kind it is tissue-based. Particulars: filed as antagonist, time 19.0 hrs. In short, it runs like this:
(§3)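 Human PBMCs from healthy donors, Ficoll density-gradient isolated, 1 × 10^6 cells in RPMI 1640 with 10% heat-inactivated FBS. Pre-treated 1 h with 20 µM compound, then 2 µM MDP. Supernatants taken at 18 h and stored at −80 °C. Cytokines quantified by flow cytometric bead array (Th1/Th2 panel) against recombinant standards, in pg/mL. Mean ± SD from two representative experiments.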
Background: A flow cytometer gives signals particle by particle.

The target in data set [4] is T2, Nucleotide-binding oligomerization domain-containing protein 1 (Homo sapiens) (UniProt Q9Y239).
T2 sequence (whole entry): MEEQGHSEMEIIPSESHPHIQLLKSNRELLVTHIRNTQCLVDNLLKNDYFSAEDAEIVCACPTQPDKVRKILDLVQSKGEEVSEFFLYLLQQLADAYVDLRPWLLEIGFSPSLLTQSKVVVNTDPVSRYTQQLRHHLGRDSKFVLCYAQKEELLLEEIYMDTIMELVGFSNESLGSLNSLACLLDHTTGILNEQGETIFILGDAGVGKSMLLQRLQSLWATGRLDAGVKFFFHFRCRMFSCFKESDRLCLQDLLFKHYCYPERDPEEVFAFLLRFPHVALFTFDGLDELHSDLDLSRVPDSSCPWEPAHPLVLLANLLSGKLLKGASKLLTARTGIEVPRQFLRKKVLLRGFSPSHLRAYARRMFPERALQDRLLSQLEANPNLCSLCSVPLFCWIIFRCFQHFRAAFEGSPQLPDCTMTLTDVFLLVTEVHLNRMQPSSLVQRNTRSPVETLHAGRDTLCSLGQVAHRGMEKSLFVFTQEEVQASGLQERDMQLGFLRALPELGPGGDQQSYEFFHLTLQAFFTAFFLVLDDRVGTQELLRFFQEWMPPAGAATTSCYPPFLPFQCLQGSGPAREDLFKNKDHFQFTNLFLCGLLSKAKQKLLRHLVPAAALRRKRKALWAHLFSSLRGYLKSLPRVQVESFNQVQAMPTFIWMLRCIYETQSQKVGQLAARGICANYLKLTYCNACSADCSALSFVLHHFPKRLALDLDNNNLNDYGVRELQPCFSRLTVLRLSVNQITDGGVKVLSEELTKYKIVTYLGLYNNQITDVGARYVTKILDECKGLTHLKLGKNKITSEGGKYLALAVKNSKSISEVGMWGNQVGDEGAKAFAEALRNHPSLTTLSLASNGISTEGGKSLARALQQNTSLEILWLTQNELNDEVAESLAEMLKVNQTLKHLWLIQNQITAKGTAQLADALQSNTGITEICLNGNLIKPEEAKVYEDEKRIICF
The data set is described as follows: Antagonist activity at human NOD1 expressed in HEK293 cells assessed as reduction in C12-iE-DAP-induced NF-kappaB activation at 10 uM preincubated for 1 hr followed by C12-iE-DAP stimulation and measured after 18 hrs by SEAP reporter gene based spectrophotometric analysis. It counts as cell-based. Particulars: filed as antagonist, time 19.0 hrs. In outline: (§4)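 HEK-Blue NOD1 or NOD2 reporter cells (5 × 10^5 cells/mL, passages 7–12) pre-treated 1 h with 10 µM compound. Then 100 nM C12-iE-DAP (NOD1) or 2 µM MDP (NOD2) for 18 h at 37 °C, 5% CO2. Secreted SEAP read at 620 nm. DMSO ≤0.1% vehicle control. Duplicates, three biological replicates.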
For orientation: In a reporter assay the amount or activity of a reporter protein is the signal.

In data set [5] the test system is THP-1. Description: Antagonist activity at NOD in human THP-1 cells assessed as increase in IL-8 secretion at 20 uM. It counts as cell-based. In outline:
as §2

Data set [6] addresses T1, Nucleotide-binding oligomerization domain-containing protein 2. Description: Antagonist activity at NOD2 in human PBMC assessed as reduction in MDP-induced IL-10 secretion at 20 uM preincubated for 1 hr followed by MDP stimulation and measured after 18 hrs by flow cytometric analysis. In kind it is tissue-based. Particulars: filed as antagonist, time 19.0 hrs. In short, it runs like this: as §3

Data set [7] has as its target T3, Nucleotide-binding oligomerization domain-containing protein 1 (Homo sapiens, UniProt Q9Y239).
T3 sequence (Q9Y239 whole entry): T2 sequence (whole entry)
The data set is described as follows: Antagonist activity at human NOD1 expressed in HEK293 cells assessed as reduction in C12-iE-DAP-induced NF-kappaB activation preincubated for 1 hr followed by C12-iE-DAP stimulation and measured after 18 hrs by SEAP reporter gene based spectrophotometric analysis. In kind it is cell-based.

For data set [8], the target named is T2, Nucleotide-binding oligomerization domain-containing protein 1 (Homo sapiens). Description: Antagonist activity at NOD1 in human THP-1 cells assessed as reduction in C12-iE-DAP-induced IL-8 secretion at 20 uM preincubated for 1 hr followed by C12-iE-DAP stimulation and measured after 20 hrs by ELISA. It counts as cell-based. Particulars: filed as antagonist, time 21.0 hrs. In outline: (§5)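 THP-1 cells at 10^6 cells/mL in 24-well cultures, passages 3–12. Pre-treated 1 h with 20 µM compound, then 10 µM MDP (NOD2) or 10 µM C12-iE-DAP (NOD1) added, 20 h at 37 °C, 5% CO2. Triplicate wells, DMSO ≤0.2% as vehicle control. Supernatant IL-8 by sandwich ELISA, detection limit 15.6 pg/mL. Mean ± SD of duplicates from three independent experiments, Dunnett test.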
In general terms: In an ELISA, binding on a coated surface is turned into a signal by an enzyme label.

For data set [9], the system named is THP-1. The data set is described as follows: Antagonist activity at NOD2/TLR4 in human THP-1 cells assessed as reduction in MDP/LPS-induced TNF-alpha secretion at 20 uM preincubated for 1 hr followed by MDP/LPS stimulation and measured after 20 hrs by ELISA. It counts as cell-based. The settings on record: filed as antagonist, time 21.0 hrs. In short, it runs like this:
as §1

Data set [10] has as its system HEK293. The data set is described as follows: Cytotoxicity against human HEK293 cells expressing human NOD1 assessed as reduction in metabolic activity at 20 uM incubated for 18 hrs by MTS assay. In kind it is ADME, cell-based. Particulars: hek293, 18 h. In short, it runs like this:
(§6)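 HEK-Blue NOD1 or NOD2 cells seeded at 1 × 10^4 cells/well in triplicate. Treated 18 h with 20 µM compound or 0.1% DMSO vehicle. Metabolic activity read by MTS (CellTiter 96 AQueous One) and expressed relative to vehicle control. Mean ± SD of three biological replicates.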

Data set [11] relates to HEK293. Description: Cytotoxicity against human HEK293 cells expressing human NOD2 assessed as reduction in metabolic activity at 20 uM incubated for 18 hrs by MTS assay. Particulars: hek293, 18 h. In kind it is ADME, cell-based. In short, it runs like this: as §6
Data set [12] addresses T1, Nucleotide-binding oligomerization domain-containing protein 2. The data set is described as follows: Antagonist activity at NOD2 in human THP-1 cells assessed as reduction in MDP-induced IL-8 secretion at 20 uM preincubated for 1 hr followed by MDP stimulation and measured after 20 hrs by ELISA. It counts as cell-based. Particulars: filed as antagonist, time 21.0 hrs. In outline:
as §5

Data set [13] shares this target. The data set is described as follows: Antagonist activity at human NOD2 expressed in HEK293 cells assessed as reduction in MDP-induced NF-kappaB activation at 10 uM preincubated for 1 hr followed by MDP stimulation and measured after 18 hrs by SEAP reporter gene based spectrophotometric analysis. Particulars: filed as antagonist, time 19.0 hrs. In kind it is cell-based. In short, it runs like this: as §4

The target is the same in data set [14]. Description: Antagonist activity at human NOD2 expressed in HEK293 cells assessed as reduction in MDP-induced NF-kappaB activation preincubated for 1 hr followed by MDP stimulation and measured after 18 hrs by SEAP reporter gene based spectrophotometric analysis. In kind it is cell-based. Particulars: read-out: IC50. In outline: (§7)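 Dose–response in HEK-Blue NOD2 and NOD1 cells (5 × 10^5 cells/mL): 1 h pre-treatment with 0.3125–20 µM antagonist, then 2 µM MDP or 100 nM C12-iE-DAP respectively, 18 h incubation. SEAP absorbance read at 620 nm. IC50 fitted by non-linear regression. Duplicates, three biological replicates, DMSO ≤0.1%.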

Data set [15] has as its system THP-1. The data set is described as follows: Cytotoxicity against human THP-1 cells assessed as […] dehydrogenase leakage at 20 uM incubated for 18 hrs. The settings on record: thp-1, 18 h. In kind it is cell-based. In outline:
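THP-1 cells treated 18 h with compound at up to 20 µM. Lactate dehydrogenase released into cell-free supernatant measured with a colorimetric kit, results given as OD.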

Data set [16] concerns the target T1, Nucleotide-binding oligomerization domain-containing protein 2. Description: Antagonist activity at NOD2 in human PBMC assessed as reduction in MDP-induced TNF-alpha secretion at 20 uM preincubated for 1 hr followed by MDP stimulation and measured after 18 hrs by flow cytometric analysis. In kind it is tissue-based. Particulars: filed as antagonist, time 19.0 hrs. In short, it runs like this:
as §3

For another data set, the species on record is Homo sapiens. The data set is described as follows: Selectivity index, ratio of IC50 for antagonist activity at human NOD1 expressed in HEK293 cells assessed as reduction in […] induced NF-kappaB activation preincubated for 1 hr followed by C12-iE-DAP stimulation and measured after 18 hrs by SEAP reporter gene based spectrophotometric analysis to IC50 for antagonist activity at human NOD2 cells expressed in HEK293 cells assessed as reduction in MDP induced NF-kappaB activation preincubated for 1 hr followed by […] stimulation and measured after 18 hrs by SEAP reporter gene based spectrophotometric analysis. It counts as cell-based. In outline:
as §7

The term IC50 denotes the concentration at which inhibition is half-maximal.

Calls of active or inactive are those of the source. The rule behind the calls is not given here.

T1 sequence (Q9HC29 whole entry, the tested form may be a part): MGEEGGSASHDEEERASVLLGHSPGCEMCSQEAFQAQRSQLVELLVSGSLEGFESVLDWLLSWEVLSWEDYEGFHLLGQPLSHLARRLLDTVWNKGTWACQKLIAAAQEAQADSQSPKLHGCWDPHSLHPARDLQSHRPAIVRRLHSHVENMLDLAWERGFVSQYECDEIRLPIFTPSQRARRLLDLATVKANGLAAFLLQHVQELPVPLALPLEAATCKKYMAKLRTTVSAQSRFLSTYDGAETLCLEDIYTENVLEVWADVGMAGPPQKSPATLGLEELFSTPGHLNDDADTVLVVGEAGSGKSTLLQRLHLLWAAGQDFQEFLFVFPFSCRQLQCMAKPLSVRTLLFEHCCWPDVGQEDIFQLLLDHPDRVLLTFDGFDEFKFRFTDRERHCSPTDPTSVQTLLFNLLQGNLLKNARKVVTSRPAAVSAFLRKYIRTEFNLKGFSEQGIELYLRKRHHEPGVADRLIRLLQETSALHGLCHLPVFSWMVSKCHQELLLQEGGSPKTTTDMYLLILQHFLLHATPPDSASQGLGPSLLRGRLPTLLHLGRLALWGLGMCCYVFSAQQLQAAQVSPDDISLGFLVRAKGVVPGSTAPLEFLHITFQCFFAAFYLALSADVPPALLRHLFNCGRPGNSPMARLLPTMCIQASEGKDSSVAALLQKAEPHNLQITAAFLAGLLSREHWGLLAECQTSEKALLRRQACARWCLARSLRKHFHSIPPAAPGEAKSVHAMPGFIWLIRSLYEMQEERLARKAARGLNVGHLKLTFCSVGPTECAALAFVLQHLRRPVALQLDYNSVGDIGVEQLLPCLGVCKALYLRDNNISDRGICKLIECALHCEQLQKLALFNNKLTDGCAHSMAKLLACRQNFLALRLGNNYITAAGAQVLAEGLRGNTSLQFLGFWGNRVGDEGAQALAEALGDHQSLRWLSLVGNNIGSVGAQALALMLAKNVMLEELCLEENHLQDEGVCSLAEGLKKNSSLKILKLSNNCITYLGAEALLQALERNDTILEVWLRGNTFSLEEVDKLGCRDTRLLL

Consider `O=C(Cn1c(CCNS(=O)(=O)c2ccccc2)nc2ccccc21)Nc1ccc2c(c1)CCC2`, for which the outcome in the data set on THP-1 [1], in the data set with THP-1 [2] and in the data set with THP-1 [5] was inactive. Also, the outcome (in data set [3]; in data set [4]; in [6]; in [8]; in the data set with THP-1 [9]; in data set [12]) was Active. The outcome in data set [13] and in data set [16] was Active. Further, the 50% inhibitory concentration (IC50) was 28.2 µM in data set [7] and 5.23 µM in data set [14]. In addition, the Activity result with HEK293 [10], in the data set on HEK293 [11] and in the data set on THP-1 [15] was “Non-Toxic” throughout.

`O=C(Cn1c(CCNC(=O)c2ccccc2)nc2ccccc21)Nc1ccc2c(c1)CCC2`: the outcome in data set [4], in data set [12] and in data set [13] was Active. Besides, the IC50 in data set [7] was determined as 27.6 µM; in data set [14] it was 6.2 µM. Moreover, the Activity result in the data set with HEK293 [10] and in the data set with HEK293 [11] was “Non-Toxic” throughout. In addition, in the data set listed under Homo sapiens, the Ratio IC50 was 4.5.

As to `CN(C)c1cccc2c(S(=O)(=O)NCCc3nc4ccccc4n3CC(=O)Nc3ccc4c(c3)CCC4)cccc12`, the outcome with THP-1 [1], in the data set with THP-1 [2] and in the data set on THP-1 [5] was inactive. Besides, the outcome (in data set [4]; in data set [8]; with THP-1 [9]; in data set [12]; in [13]) was Active. Moreover, the values for the IC50 in data set [7] and in data set [14] were 2.68 µM and 6.2 µM, respectively. The Activity entry in the data set on HEK293 [10], with HEK293 [11] and in the data set on THP-1 [15] was “Non-Toxic” throughout.
